Results: ChEMBL document CHEMBL3400013, “Synthesis and biological activity evaluation of hydrazone derivatives based on a Tröger's base skeleton” (Bioorg Med Chem, 2015)
Calls of active or inactive are those of the source. The rule behind the calls is not given here.

Tests used:
Nucleic Acid [1] = assay: Binding affinity to DNA (unknown origin) assessed as DNA intercalation by UV-visible spectrophotometry in presence of Ni2+; assay type: nucleic-acid assay
BJ [2] = assay: Selectivity index, ratio of IC50 for human BJ cells to IC50 for human CCRF-CEM cells; assay type: functional; details: pooled result: one value given for 2 cell lines, strains, targets or settings
CEM-DNR = assay: Selectivity index, ratio of IC50 for human MRC5 cells to IC50 for human CEM-DNR cells; assay type: functional
BJ [3] = assay: Selectivity index, ratio of IC50 for human BJ cells to IC50 for human K562 cells; assay type: functional
A549 = assay: Selectivity index, ratio of IC50 for human BJ cells to IC50 for human A549 cells; assay type: functional
BJ [4] = assay: Selectivity index, ratio of IC50 for human BJ cells to IC50 for human HCT116 cells; assay type: functional
BJ [5] = assay: Selectivity index, ratio of IC50 for human BJ cells to IC50 for human p53-/- HCT116 cells; assay type: functional
CCRF-CEM [6] = assay: Cytostatic activity against human CCRF-CEM cells after 72 hrs by MTT assay; assay type: functional, cell-based
Outline: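 Cells were seeded at 25,000–30,000 per well and pre-incubated for 24 h at 37°C in 5% CO2. Four-fold compound dilutions were added in duplicate and incubated for 72 h. MTT was added for 1–4 h, and formazan was dissolved in 10% aq SDS (pH 5.5) overnight at 37°C. OD was read at 540 nm. IC50 came from dose-response curves, mean ± SD of eight independent experiments.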

CCRF-CEM [7] = assay: Induction of apoptosis in human CCRF-CEM cells assessed as apoptotic cells at 5 times IC50 after 24 hrs by propidium iodide staining-based flow cytometry; assay type: functional
Outline: (§1)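 Cells were then fixed in 70% ethanol, washed in hypotonic citrate buffer, treated with RNase (50 µg/mL) and stained with propidium iodide. Flow cytometry used a 488 nm laser. Apoptosis was scored as the percentage of particles with propidium content below G0/G1.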

CCRF-CEM [8] = assay: Cell cycle arrest in human CCRF-CEM cells assessed as accumulation at S phase at 5 times IC50 after 24 hrs by propidium iodide staining-based flow cytometry; assay type: functional; outline: as §1
CCRF-CEM [9] = assay: Cell cycle arrest in human CCRF-CEM cells assessed as accumulation at G2/M phase at 5 times IC50 after 24 hrs by propidium iodide staining-based flow cytometry; assay type: functional; outline: as §1
CCRF-CEM [10] = assay: Induction of apoptosis in human CCRF-CEM cells assessed as mitotic cells at 5 times IC50 after 24 hrs by pH3Ser10+ labeling-based flow cytometry; assay type: functional
CCRF-CEM [11] = assay: Induction of apoptosis in human CCRF-CEM cells assessed as inhibition of RNA synthesis at 5 times IC50 after 24 hrs by propidium iodide/BrU staining by flow cytometry; assay type: functional; set-up: scale not given: the % may be the effect or the level left
Enterococcus faecalis = assay: Antimicrobial activity against Enterococcus faecalis CCM 4224 up to 200 uM after 24 to 48 hrs by broth microdilution method; assay type: functional, organism-based
Pseudomonas aeruginosa = assay: Antimicrobial activity against Pseudomonas aeruginosa CCM 395 up to 200 uM after 24 to 48 hrs by broth microdilution method; assay type: functional, organism-based
Pichia kudriavzevii = assay: Antifungal activity against Candida crusei up to 200 uM after 24 to 48 hrs by broth microdilution method; assay type: functional, organism-based
Candida parapsilosis = assay: Antifungal activity against Candida parapsilosis up to 200 uM after 24 to 48 hrs by broth microdilution method; assay type: functional, organism-based
[12] = Metal chelating activity of the compound assessed as formation of Fe2+ complex by UV-vis spectrometry; assay type: physicochemical
Nucleic Acid [13] = assay: Binding affinity to DNA (unknown origin) assessed as DNA intercalation by UV-visible spectrophotometry; assay type: nucleic-acid assay
Nucleic Acid [14] = assay: Binding affinity to DNA (unknown origin) assessed as DNA intercalation by UV-visible spectrophotometry in presence of Cu2+; assay type: nucleic-acid assay
CCRF-CEM [15] = assay: Induction of apoptosis in human CCRF-CEM cells assessed as inhibition of RNA synthesis after 24 hrs by propidium iodide/BrU staining by flow cytometry; assay type: functional, cell-based

| SMILES | Activity (Nucleic Acid [1]) | Ratio IC50 (BJ [2]) | Ratio IC50 (CEM-DNR) | Ratio IC50 (BJ [3]) | Ratio IC50 (A549) | Ratio IC50 (BJ [4]) | Ratio IC50 (BJ [5]) | IC50 (CCRF-CEM [6]) [nM] | Activity (CCRF-CEM [7]) [%] | Activity (CCRF-CEM [8]) [%] | Activity (CCRF-CEM [9]) [%] | Activity (CCRF-CEM [10]) [%] | Activity (CCRF-CEM [11]) [%] | Activity (Enterococcus faecalis) | Activity (Pseudomonas aeruginosa) | Activity (Pichia kudriavzevii) | Activity (Candida parapsilosis) | Activity [12] | Activity (Nucleic Acid [13]) | Activity (Nucleic Acid [14]) | other results |
| --- | --- | --- | --- | --- | --- | --- | --- | --- | --- | --- | --- | --- | --- | --- | --- | --- | --- | --- | --- | --- | --- |
| O=C(N/N=C/c1ccccc1O)c1ccc2c3c(ccc2c1)N1Cc2c(ccc4cc(C(=O)N/N=C/c5ccccc5O)ccc24)N(C3)C1 | Active | 0.9 | 0.1 | 0.6 | 0.3 | 0.8 | 1.7 | 360 | 50.23 | 37.75 | 18.92 | 0.01 | 83.92 | inactive | inactive | inactive | inactive | Not Active | inactive | Active |  |
| O=C(NN=C(c1ccccn1)c1ccccn1)c1ccc2c3c(ccc2c1)N1Cc2c(ccc4cc(C(=O)NN=C(c5ccccn5)c5ccccn5)ccc24)N(C3)C1 | Active | 1.7 | 0.7 | 2.4 | 0.8 | 3.4 | 2 | 910 | 24.51 | 68.14 | 28.23 | 1.72 | 55.9 | inactive | inactive | inactive | inactive | Not Active | inactive | Active |  |
| O=C(N/N=C/c1cc(F)ccc1O)c1ccc2c3c(ccc2c1)N1Cc2c(ccc4cc(C(=O)N/N=C/c5cc(F)ccc5O)ccc24)N(C3)C1 | Active | 26.3 | 9.8 | 18.1 | 33.6 | 64.9 | 51 | 1580 | 58.01 | 42.41 | 16.49 | 0.15 | 4.37 | inactive | inactive | inactive | inactive | Not Active | inactive | Active | inhibition (CCRF-CEM [15]): Dose-dependent effect |
| COc1ccc(O)c(/C=N/NC(=O)c2ccc3c4c(ccc3c2)N2Cc3c(ccc5cc(C(=O)N/N=C/c6cc(OC)ccc6O)ccc35)N(C4)C2)c1 | Active | 162.3 | 13.3 | 357.2 | 123.2 | 622.3 | 495 | 180 | 21.74 | 48.55 | 12.4 | 0.67 | 56.37 | inactive | inactive | inactive | inactive | Not Active | inactive | Active |  |
| O=C(N/N=C/c1nccc2ccccc12)c1ccc2c3c(ccc2c1)N1Cc2c(ccc4cc(C(=O)N/N=C/c5nccc6ccccc56)ccc24)N(C3)C1 | Active | 172 | 15.9 | 121.9 | 5.4 | 5.7 | 4 | 580 | 10.73 | 39.87 | 13.57 | 1.52 | 16.94 | inactive | inactive | inactive | inactive | Not Active | inactive | Active | inhibition (CCRF-CEM [15]): Dose-dependent effect |
| O=C(N/N=C/c1cc(O)ccc1O)c1ccc2c3c(ccc2c1)N1Cc2c(ccc4cc(C(=O)N/N=C/c5cc(O)ccc5O)ccc24)N(C3)C1 | Active | 63.2 | 1.4 | 8 | 20.9 | 9.1 | 29 | 60 | 9.74 | 58.22 | 20.46 | 2.39 | 43.16 | inactive | inactive | inactive | inactive | Not Active | inactive | Active |  |
| Cc1ccc(O)c(/C=N/NC(=O)c2ccc3c4c(ccc3c2)N2Cc3c(ccc5cc(C(=O)N/N=C/c6cc(C)ccc6O)ccc35)N(C4)C2)c1 | Active | 0.8 | 0.1 | 0.5 | 0.9 | 0.8 | 1.1 | 580 | 54.07 | 46.78 | 14.79 | 0.22 | 26.44 | inactive | inactive | inactive | inactive | Not Active | inactive | Active |  |
| COC(=O)c1ccc(O)c(/C=N/NC(=O)c2ccc3c4c(ccc3c2)N2Cc3c(ccc5cc(C(=O)N/N=C/c6cc(C(=O)OC)ccc6O)ccc35)N(C4)C2)c1 | Active | 16.3 | 3.2 | 9.4 | 7.7 | 8.9 | 9.7 | 5620 | 14.56 | 55.48 | 13.26 | 0.86 | 21.03 | inactive | inactive | inactive | inactive | Not Active | inactive | Active |  |
